This is a sample that favours compounds with a hit; in the whole collection about 8.2% have one here.
SF1 activator: SF-1 (human) activation; AID 522; 1.9% of 65,000 active; activation, % at 10 µM; CHO-K1 Gal4-SF-1 LBD luciferase reporter; % increase over DMSO SF-1-specific signal;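 active = activation above the mean activation of all tested compounds plus 3 SD, cut at about 50% in these data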
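Assay system: CHO-K1 cells co-transfected with Gal4 DBD–human SF-1 LBD, 5xGal4 luciferase reporter; doses: 10 µM only; incubation: 20 h compound exposure at 37 °C after 1 h cell settling; signal: luciferase light emission; evaluation: percent activation versus DMSO; repeats: one test per compound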
HePTP inh: inhibitors of human HePTP phosphatase; P35236; recombinant HePTP phosphatase activity, OD absorbance; inhibition, % at 20 µM; 0.64% of 110,000 active; in the data active = inhibition above about 50%
RORA act: RORA (human) activation | CHO-K1 Gal4-RORA LBD luciferase reporter, luminescence; percent increase over mock-subtracted basal signal | activation, % at 10 µM | 1.5% of 65,000 active;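 active = activation above the mean of all tested compounds plus 3 SD, cut at about 49% in these data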
D1 mod: allosterically modulates the human D1 dopamine receptor. B-score at 10 µM. P21728. HEK293 D1, CRE-luciferase, dopamine EC30 potentiation; actives deviate in either direction. AID 641. 5.9% of 58,000 active;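 active = luminescence count or its row- and column-corrected plate score outside the 99.7% band of the plate's sample wells, on either side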
M1 ag: agonists of M1 muscarinic receptor | CHO-M1 cells, Fluo-4 calcium fluorescence, agonist mode; stronger effect = higher value | B-score at 10 µM | 3% of 64,000 active | AID 626;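 active = fluorescence rise, raw or as B-score row- and column-corrected plate score, outside the 99.7% band of its plate's samples, either direction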
M1 antag: M1 muscarinic receptor (rat) antagonism; CHO-M1 cells, Fluo-4 calcium, ACh EC80 antagonist mode; stronger effect = lower value; P08482; B-score at 10 µM; AID 628; 3.4% of 64,000 active;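 active = calcium fluorescence response, raw or row-and-column corrected B-score, differing from the plate sample mean either way at a set confidence level, mostly lower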
Target sequence (P08482 whole entry, looked up): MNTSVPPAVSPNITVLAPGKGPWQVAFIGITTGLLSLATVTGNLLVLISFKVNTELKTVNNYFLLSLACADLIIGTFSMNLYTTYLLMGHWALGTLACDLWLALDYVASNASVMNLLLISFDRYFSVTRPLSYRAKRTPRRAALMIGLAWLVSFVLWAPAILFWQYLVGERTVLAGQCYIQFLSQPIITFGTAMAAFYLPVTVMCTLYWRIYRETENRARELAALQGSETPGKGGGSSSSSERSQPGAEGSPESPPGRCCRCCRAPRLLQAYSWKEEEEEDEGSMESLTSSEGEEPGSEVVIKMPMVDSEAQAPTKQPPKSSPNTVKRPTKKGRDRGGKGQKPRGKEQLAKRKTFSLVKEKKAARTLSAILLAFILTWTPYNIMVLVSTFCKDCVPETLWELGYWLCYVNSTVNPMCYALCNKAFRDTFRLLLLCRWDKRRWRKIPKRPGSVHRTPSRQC
Of the large screens only hits and unclear results are named; the others gave an inactive call.

COc1ccc(CCNC(=O)C2CC(=O)N(c3ccc(Br)cc3)C2)cc1OC (stereo not given)	none (no result: SF1 activator, RORA act, D1 mod, M1 ag, M1 antag)
O=C1NN(c2cccc(Cl)c2)C(=O)/C1=C\c1ccc(-c2cccc(C(=O)O)c2)o1	HePTP inh 102 (no result: SF1 activator, RORA act, D1 mod, M1 ag, M1 antag)
Cc1nc(CNS(=O)(=O)c2cccc(F)c2)cs1	none
Fc1ccc(-c2cnc[nH]2)cc1	M1 antag 1.9
COc1ccc(C2C=C(c3ccc(Cl)cc3)Nc3nc(NC(C)=O)nn32)cc1 (stereo not given)	M1 ag 235 (no result: D1 mod)
COc1ccc(NC(=O)c2cc3ccccn3n2)cc1	D1 mod -4.7
COc1ccccc1OCCCOc1cccc2ccccc12	none (no result: SF1 activator, RORA act, D1 mod, M1 ag, M1 antag)
COc1ccc(NC(=O)CN(c2cccc(C(F)(F)F)c2)S(C)(=O)=O)cc1OC	none (no result: SF1 activator, RORA act, D1 mod, M1 ag, M1 antag)
O=C(CSc1nc2ccccc2o1)Nc1nc2ccccc2s1	SF1 activator 50
CCc1ccc(NC(=O)c2cc(C(C)C)on2)cc1	RORA act 62
COc1ccc2c(c1OC)C(=O)N1c3cccc(Cl)c3C(=O)OC21 (stereo not given)	none
COc1cccc(OCc2nnc(SCC(=O)OCc3ccccc3)o2)c1	RORA act 49
O=c1cc(Nc2ccc3c(c2)OCCO3)[nH]c(=O)n1-c1ccc(Cl)cc1	RORA act 50
Cc1nc2ccccn2c1-c1csc(NCc2ccco2)n1	D1 mod -3.3
Cc1cc(NCCCN2CCOCC2)n2ncc(-c3ccc(Cl)cc3)c2n1	SF1 activator 70, RORA act 62
Cc1cccc(NC(=O)Nc2ccc(C#N)cc2)n1	D1 mod -5.2
CCOC(=O)c1ccc2nc(C)c3c(c2c1)OC(C)C3 (stereo not given)	D1 mod -2.7
Cc1cccc(NC(=O)Nc2cccc(F)c2)n1	none
CCOc1ccccc1NC(=O)C1CCN(c2ccc(S(=O)(=O)N3CCCC3)cc2)CC1	none
COc1ccc(-c2nc3c(c(=O)n(C)c(=O)n3C)n2CC2CC(c3ccccc3)=NO2)cc1OC (stereo not given)	M1 ag 4.7
CCC(C)NC(=O)C1CCN(S(=O)(=O)c2cccnc2)CC1 (stereo not given)	none
[N-]=[N+]=CC(=O)c1ccnc(C(=O)C=[N+]=[N-])c1	M1 antag 1.6
CN(C)S(=O)(=O)c1cccc(C(=O)OCC(=O)N2c3ccccc3NC(=O)C2(C)C)c1	none
Cc1ccc(-c2nc3ccccc3o2)cc1NC(=O)C(Cl)(Cl)Cl	none (no result: SF1 activator, RORA act, D1 mod, M1 ag, M1 antag)
C=CCN=C1CC(C)(C)CC(=O)/C1=C(/O)CCC	HePTP inh 102 (no result: SF1 activator, RORA act, D1 mod, M1 ag, M1 antag)
Cc1cccc2cc(C#N)c(N3CCN(C)CC3)nc12	D1 mod -2.2
c1ccc(N2CCN(c3ncnc4c3oc3ccccc34)CC2)cc1	none
CCCCNC(=O)c1sc(=S)n2c1[nH]c(=O)c1ccccc12	none
Cc1ccc2c(c1)NC(=O)C(CC(=O)NCc1ccc(F)cc1)O2 (stereo not given)	none
Cc1ccc(S(=O)(=O)N2CCN(S(C)(=O)=O)C2C(C)C)cc1 (stereo not given)	HePTP inh 96 (no result: SF1 activator, RORA act, D1 mod, M1 ag, M1 antag)
CSc1nsc(SCCN2C(=O)c3ccccc3C2=O)n1	M1 antag 2.3
CCC(=O)Nc1nn(C)c2nc3c(C)cccc3cc12	none
CCOc1cc(/C=N/NC(=O)CSc2nc(C)cc(C)n2)ccc1OCc1cccc(Cl)c1	none (no result: SF1 activator, RORA act, D1 mod, M1 ag, M1 antag)
O=c1c2cc(Cl)ccc2oc2nc3n(c(=O)c12)CCCS3	none
CC1(C)CN=C(N2CCN(C3=NCC(C)(C)S3)CC2)S1	M1 antag -6.3
CCOC(=O)CC(=O)CSc1nc2ccccc2c(=O)n1-c1ccc(C(=O)N2CCOCC2)cc1	none
O=C(CNC(=O)c1cccs1)NCCN1CCN(Cc2ccccc2)CC1	none
CC1(C)Cc2c(sc3nc(NN)n(-c4ccccc4)c(=O)c23)CO1	none (no result: SF1 activator, RORA act, D1 mod, M1 ag, M1 antag)
CC1=NN(c2ccc(C(=O)O)cc2)C(=O)/C1=C\c1ccc(-c2cccc(C(=O)O)c2)o1	HePTP inh 101 (no result: SF1 activator, RORA act, D1 mod, M1 ag, M1 antag)
Cc1cccc(OC(=O)Nc2ccc(Cl)cc2)c1	none (no result: SF1 activator, RORA act, D1 mod, M1 ag, M1 antag)
COc1ccc(NC(=O)Nc2cccc(OC)c2)cc1	RORA act 68
COc1ccc(-c2nc(N)ncc2Oc2ccccc2Br)c(O)c1	D1 mod 14
COc1ccc(N2CCN(Cc3nc4c(c(=O)[nH]c(=O)n4C)n3Cc3cccc(Cl)c3)CC2)cc1	none (no result: D1 mod)
CC(C)CNC(=O)/C=C/c1ccccc1	none (no result: SF1 activator, RORA act, D1 mod, M1 ag, M1 antag)
N=C1S/C(=C\c2ccc(-c3cccc(C(=O)O)c3)o2)C(=O)N1c1ccc2c(c1)OCO2	HePTP inh 103 (no result: SF1 activator, RORA act, D1 mod, M1 ag, M1 antag)
c1ccc(CCc2nc(-c3ccccn3)no2)cc1	RORA act 54
c1coc(-c2nnc(NC3=NCCC3)o2)c1	SF1 activator 61
CCOCCCNC(=O)c1cc2c(=O)n3cccc(C)c3nc2n1C	none
CCCC(=O)c1ccc(N2CCN(C(=O)c3ccc(Br)cc3)CC2)c(F)c1	none
O=C(c1cc2ccccc2oc1=O)N1CCN(c2ccc(N3CCOCC3)nn2)CC1	none
COc1ccc2c(c1OC)C(=O)N1c3ccccc3COC21 (stereo not given)	SF1 activator 51, RORA act 82 (no result: D1 mod)
CC(C)OCCCNC(=O)C(=O)NCCc1ccc(Cl)cc1	none (no result: SF1 activator, RORA act, D1 mod, M1 ag, M1 antag)
CC(=O)c1c(C)[nH]c(C(=O)NCCc2ccccc2)c1C	D1 mod -3.5
COc1cc(C(=O)N2CCN(C3CC4CCC3C4)CC2)cc(OC)c1OC (stereo not given)	none (no result: SF1 activator, RORA act, D1 mod, M1 ag, M1 antag)
CCN(Cc1ccccc1)C(=O)c1ccc(SC)cc1OC	none (no result: SF1 activator, RORA act, D1 mod, M1 ag, M1 antag)
Cn1c(=O)c2c(nc(CN3CCC(C(N)=O)CC3)n2Cc2c(F)cccc2Cl)n(C)c1=O	none
CSc1nc(SCC(=O)NCc2ccco2)c2c3c(sc2n1)CN(C)CC3	none
CC(C)c1ccc(NC(=O)c2cccnc2)cc1	RORA act 69 (no result: D1 mod)
CC(C)OC(=O)CC(O)(c1ccccc1)C(F)(F)C(F)F (stereo not given)	none (no result: SF1 activator, RORA act, D1 mod, M1 ag, M1 antag)
c1ccc(OCCn2c(-c3ccco3)nc3ccccc32)cc1	none
CC(C)c1ccc(NC(=O)c2csnn2)cc1	D1 mod -4.5
COCc1nc(-c2ccc(-c3ccccc3)nc2OC)no1	RORA act 72 (no result: D1 mod)
O=C(O)c1cc(N2C(=O)C=CC2=O)ccc1Cl	HePTP inh 50 (no result: SF1 activator, RORA act, D1 mod, M1 ag, M1 antag)
Cc1nnc(NC(=O)CSc2nnc3c4ccccc4n(C(C)C)c3n2)s1	none (no result: SF1 activator, RORA act, D1 mod, M1 ag, M1 antag)
CC(=O)Nc1nc2ccc(-c3nc4ccccc4o3)cc2s1	RORA act 69
COc1ccc(/C=C/C(=O)Nc2nc(-c3ccc(Cl)cc3)cs2)cc1OC	none (no result: SF1 activator, RORA act, D1 mod, M1 ag, M1 antag)
Clc1ccc(-c2nc(-c3ccccn3)no2)cc1Cl	D1 mod -5.5
Cc1cc(=O)cc(C)n1-c1ccc2c(c1)nc(C)n2-c1ccccc1	M1 antag 2.2
C/C(=C\C(=O)c1ccc(C)o1)Nc1ccc(C(=O)O)cc1C	M1 antag 3
O=C(CSc1nnc(-c2ccccc2)o1)OCc1ccccc1	none
C/C(Cl)=C/CSc1nc2c(c(=O)[nH]c(=O)n2C)n1C(C)C	D1 mod 7.9
CCn1cc(C(=O)NCc2ccc(C)o2)c2cc(OC)c(OC)cc2c1=O	D1 mod -6.3 (no result: M1 ag, M1 antag)
COc1ccc(C2CC(=O)c3cnc(N4CCN(Cc5ccccc5)CC4)nc3C2)cc1 (stereo not given)	none
Cc1ccccc1-c1nnc(-c2ccc(Br)cc2)o1	SF1 activator 77
COCCCN1C(=O)/C(=C\c2cccs2)SC1=S	none (no result: SF1 activator, RORA act, D1 mod, M1 ag, M1 antag)
CCS(=O)(=O)n1nc(-c2ccc(C)cc2)nc1N	none
COc1ccc(NS(=O)(=O)c2ccc3oc4ccccc4c3c2)cn1	none
O=C(Nc1nnc(C2CC2)o1)c1ccc(S(=O)(=O)N2CCCc3ccccc32)cc1	none (no result: D1 mod)
Cc1cc(Nc2ccc(F)cc2F)n2ncnc2n1	none

High-throughput results as filed in PubChem.
